Test results taken from article PMC7275135 (Applied Microbiology and Biotechnology, 2020).
Where a SMILES comes first, the peptide text is derived from it.

Assays:
S. aureus CVCC 546 [1] = assay: S. aureus-induced endometritis model of mice; type: in vivo, mouse; details: 10-mg/kg
S. aureus CVCC 546 [2] = assay: Membrane depolarization, Rhodamine 123 flow cytometry; type: cell-based, Staphylococcus aureus; details: 2 h, 10^8 CFU/mL
[3] = system: intracellular S. aureus CVCC 546; assay: Intracellular antimicrobial activity in MEECs; type: cell-based, Staphylococcus aureus; details: 24 h treatment, dose-dependent, colony counting
How it was run: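 MEECs in antibiotic-free DMEM, seeded at 2.5 × 10^5 cells/mL and grown 24 h, then infected with an equal volume of S. aureus CVCC 546 (2.5 × 10^7 CFU/mL) for 0.5 h. Extracellular bacteria killed with lysostaphin 50 μg/mL for 1 h, then PBS wash.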

[4] = system: LTA-induced cytokines from RAW 264.7; assay: LTA neutralization, cytokine ELISA; type: cell-based, mouse; details: RAW 264.7, LTA-stimulated, 25-μg/mL
MEECs = assay: Cytotoxicity, MTT assay; type: cell-based, mouse; details: 256 μg/mL, n = 4
[5] = system: S. epidermidis ATCC 12228; assay: MIC, microtiter plate assay; type: cell-based, Staphylococcus epidermidis; details: triplicate
Gram-positive bacteria = assay: MIC range over the Gram-positive strains; type: cell-based; details: S. aureus CVCC 546, S. epidermidis ATCC 12228, S. pneumoniae CVCC 2350, S. suis CVCC 3928

SMILES	histopathology of uteri (H&E) (S. aureus CVCC 546 [1])	Rh 123 fluorescence intensity increased by (S. aureus CVCC 546 [2]; 1 × MIC) [%]	Rh 123 fluorescence intensity increased by (S. aureus CVCC 546 [2]; 2 × MIC) [%]	killing of S. aureus CVCC 546 in MEEC cells [3]	IL-10 increased by [4] [%]	cell viability toward MEECs (MEECs) [%]	MICs [5] [µM]	MICs (range over strains) (Gram-positive bacteria)
CN[C@H](CC(C)C)C(=O)N[C@H]1C(=O)N[C@@H](CC(N)=O)C(=O)N[C@H]2C(=O)N[C@H]3C(=O)N[C@H](C(=O)N[C@H](C(=O)O)c4cc(O)cc(O)c4-c4cc3ccc4O)[C@H](O)c3ccc(c(Cl)c3)Oc3cc2cc(c3O[C@@H]2O[C@H](CO)[C@@H](O)[C@H](O)[C@H]2O[C@H]2C[C@](C)(N)[C@H](O)[C@H](C)O2)Oc2ccc(cc2Cl)[C@H]1O [vancomycin]	Only a small amount of scattered inflammatory cells were observed in part of uterus	23.1	26.6	over 99%	81.26	90.15		
CC[C@H](C)[C@@H]1NC(=O)[C@@H]2CSSC[C@@H](C(=O)N[C@@H](CCCNC(=N)N)C(=O)N[C@@H](CCCCN)C(=O)O)NC(=O)[C@H](CC(N)=O)NC(=O)[C@@H]3CSSC[C@H](NC(=O)[C@H](C)NC(=O)[C@H](C)NC(=O)[C@H](Cc4c[nH]cn4)NC(=O)CNC(=O)[C@H](C(C)C)NC(=O)[C@H](CCCCN)NC(=O)[C@H](Cc4ccccc4)NC(=O)[C@@H]4CCCN4C(=O)[C@H](CO)NC(=O)[C@H](CC(C)C)NC(=O)[C@H](CC(C)C)NC(=O)[C@H](CC(=O)O)NC(=O)[C@@H](NC(=O)[C@@H](NC(=O)[C@H](C)N)[C@@H](C)O)CSSC[C@H](NC(=O)[C@H](Cc4c[nH]c5ccccc45)NC(=O)CNC(=O)CNC(=O)[C@H](CCCNC(=N)N)NC(=O)[C@H](CCCCN)NC(=O)CNC(=O)[C@H](CCCNC(=N)N)NC(=O)[C@H](C)NC1=O)C(=O)N[C@@H](CC(=O)O)C(=O)N[C@@H](CCCCN)C(=O)N[C@@H](CCCNC(=N)N)C(=O)N[C@@H](C)C(=O)N[C@@H](C(C)C)C(=O)N3)C(=O)N[C@@H](C)C(=O)N[C@@H](C)C(=O)N[C@@H](Cc1c[nH]cn1)C(=O)N2 [DLP4] (HELM PEPTIDE1{A.T.C.D.L.L.S.P.F.K.V.G.H.A.A.C.A.A.H.C.I.A.R.G.K.R.G.G.W.C.D.K.R.A.V.C.N.C.R.K}$PEPTIDE1,PEPTIDE1,3:R3-30:R3|PEPTIDE1,PEPTIDE1,16:R3-36:R3|PEPTIDE1,PEPTIDE1,20:R3-38:R3$$$V2.0; N-terminus assumed)						74.14	14.99	3.75~14.99 μM
